Measured values as given in ChEMBL document CHEMBL1158139, “Bioactive oligostilbenoids from the stem bark of Hopea exalata” (J Nat Prod, 2006).
Values after ≈ are worked out from the molar mass of the structure shown.

Tests used:
[1] = system: Pyricularia oryzae; assay: Antifungal activity against Pyricularia oryzae by MTT assay; assay type: functional
[2] = system: Cytospora mali; assay: Antifungal activity against Valsa mali by MTT assay; assay type: functional
Procedure, shortened: (§1)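 MIC read visually on microtiter plates, then confirmed colorimetrically with MTT. Each well received RPMI 1640 carrying MTT at 5 mg/mL and was incubated 3 h at 37 °C. Medium was removed and the dye extracted with isopropanol containing 5% mol/L HCl for 30 min at room temperature with gentle agitation. OD read at 550 nm.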

[3] = system: Alternaria solani; assay: Antifungal activity against Alternaria solani by MTT assay; assay type: functional; procedure, shortened: as §1
[4] = system: Fusarium oxysporum f. sp. vasinfectum; assay: Antifungal activity against Fusarium oxysporum f. sp. vasinfectum by MTT assay; assay type: functional; procedure, shortened: as §1
[5] = system: Alternaria alternata; assay: Antifungal activity against Alternaria alternata by MTT assay; assay type: functional; procedure, shortened: as §1
[6] = system: Colletotrichum lagenaria; assay: Antifungal activity against Colletotrichum lagenarium by MTT assay; assay type: functional; procedure, shortened: as §1
[7] = target: Urease (Canavalia ensiformis, UniProt P07374); assay: Inhibition of jack bean urease
Urease, sequence (P07374 whole entry): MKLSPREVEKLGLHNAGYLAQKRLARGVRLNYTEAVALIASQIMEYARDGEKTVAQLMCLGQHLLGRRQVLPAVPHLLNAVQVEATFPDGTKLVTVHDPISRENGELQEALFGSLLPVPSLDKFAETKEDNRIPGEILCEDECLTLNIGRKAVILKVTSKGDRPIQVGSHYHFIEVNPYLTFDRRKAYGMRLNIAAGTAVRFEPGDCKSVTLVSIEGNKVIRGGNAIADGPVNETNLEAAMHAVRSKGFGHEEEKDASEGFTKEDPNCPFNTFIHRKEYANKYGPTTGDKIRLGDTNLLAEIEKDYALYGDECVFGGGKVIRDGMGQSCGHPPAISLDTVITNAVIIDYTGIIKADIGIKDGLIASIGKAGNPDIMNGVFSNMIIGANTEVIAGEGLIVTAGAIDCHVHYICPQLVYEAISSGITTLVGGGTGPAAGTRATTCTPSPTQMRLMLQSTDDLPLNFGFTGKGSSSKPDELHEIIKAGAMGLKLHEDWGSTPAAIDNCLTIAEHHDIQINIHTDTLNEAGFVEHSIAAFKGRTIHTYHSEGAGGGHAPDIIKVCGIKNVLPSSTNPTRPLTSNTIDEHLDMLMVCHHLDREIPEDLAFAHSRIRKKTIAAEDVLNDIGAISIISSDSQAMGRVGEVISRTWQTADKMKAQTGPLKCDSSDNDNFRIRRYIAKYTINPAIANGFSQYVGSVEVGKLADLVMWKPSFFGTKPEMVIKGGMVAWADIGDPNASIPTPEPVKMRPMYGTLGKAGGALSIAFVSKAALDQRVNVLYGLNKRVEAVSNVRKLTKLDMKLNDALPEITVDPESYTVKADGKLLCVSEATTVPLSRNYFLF
Procedure, shortened: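 Jack bean urease (4 U) preincubated with test compound (100 µg) for 2 h at room temperature; then 100 mM phosphate buffer pH 6.8 containing 500 mM urea and 0.002% phenol red added, incubated at room temperature; time for ammonium carbonate to raise pH from 6.8 to 7.7 read at 570 nm; IC50 determined; acetohydroxamic acid as positive control.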

SMILES | MIC [1] | MIC [2] | MIC [3] | MIC [4] | MIC [5] | MIC [6] | IC50 [7]
Oc1ccc([C@@H]2c3cc(O)ccc3[C@@H]3c4c(O)cc(O)cc4[C@@H]2c2c(O)cc(O)c4c2[C@@H]3[C@@H](c2ccc(O)cc2)[C@@H]4c2cc(O)cc(O)c2)cc1 [VATICANOL G] | 0.78 µg/mL (≈ 1.15 µM) | > 50 µg/mL | 24.6 µg/mL (≈ 36.1 µM) | > 50 µg/mL | > 50 µg/mL | > 50 µg/mL | –
O=C1C=C2O[C@@H](c3ccc(O)cc3)[C@H]3C2=C(C1=O)[C@H]1c2c(cc(O)cc2[C@@H]2c4c(cc(O)cc43)O[C@H]2c2ccc(O)cc2)O[C@@H]1c1ccc(O)cc1 [HOPEANOLIN] | 0.1 µg/mL (≈ 0.144 µM) | 1.55 µg/mL (≈ 2.24 µM) | 1.56 µg/mL (≈ 2.25 µM) | 6.22 µg/mL (≈ 8.98 µM) | 22.5 µg/mL (≈ 32.5 µM) | 10.6 µg/mL (≈ 15.3 µM) | –
Oc1ccc([C@H]2Oc3cc(O)cc4c3[C@@H]2c2cc(O)cc3c2[C@@H](c2cc(O)cc5c2[C@@H]4[C@H](c2ccc(O)cc2)O5)[C@H](c2ccc(O)cc2)O3)cc1 | 6.25 µg/mL (≈ 9.21 µM) | > 50 µg/mL | 3.12 µg/mL (≈ 4.6 µM) | 25.2 µg/mL (≈ 37.1 µM) | > 50 µg/mL | 12.5 µg/mL (≈ 18.4 µM) | –
Oc1ccc([C@@H]2c3c(O)cc(O)cc3[C@@H]3c4c(cc(O)c5c4[C@H]2[C@H](c2ccc(O)cc2)[C@H]5c2cc(O)cc(O)c2)O[C@H]3c2ccc(O)cc2)cc1 [VATICANOL A] | 3.12 µg/mL (≈ 4.58 µM) | 20.1 µg/mL (≈ 29.5 µM) | 6.25 µg/mL (≈ 9.18 µM) | 12.7 µg/mL (≈ 18.7 µM) | > 50 µg/mL | > 50 µg/mL | –
CC(=O)N1CCN(c2ccc(OCC3COC(Cn4ccnc4)(c4ccc(Cl)cc4Cl)O3)cc2)CC1 (stereo not drawn) [KETOCONAZOLE] | 0.03 µg/mL (≈ 0.0565 µM) | 0.51 µg/mL (≈ 0.96 µM) | 0.83 µg/mL (≈ 1.56 µM) | 2.21 µg/mL (≈ 4.16 µM) | 1.04 µg/mL (≈ 1.96 µM) | 0.97 µg/mL (≈ 1.83 µM) | –
O=C1c2cc(O)cc3oc(-c4ccc(O)cc4)c(c23)-c2cc(O)cc(O)c2C1c1ccc(O)cc1 (stereo not drawn) [SHOREAPHENOL] | 27.3 µg/mL (≈ 58.5 µM) | 7.13 µg/mL (≈ 15.3 µM) | > 50 µg/mL | > 50 µg/mL | – | > 50 µg/mL | 127 µM
Oc1ccc([C@@H]2c3c(O)cc(O)cc3[C@@H]3c4c(cc(O)c5c4[C@@H]2[C@@H](c2ccc(O)cc2)[C@@H]5c2cc(O)cc(O)c2)O[C@H]3c2ccc(O)cc2)cc1 [PAUCIFLOROL A] | 11.5 µg/mL (≈ 16.9 µM) | > 50 µg/mL | > 50 µg/mL | > 50 µg/mL | 1.56 µg/mL (≈ 2.29 µM) | > 50 µg/mL | –
CC(=O)NO [ACETOHYDROXAMIC ACID] | – | – | – | – | – | – | 17.3 µM
